Compound activity: PubChem BioAssay, The Scripps Research Institute Molecular Screening Center
GPR7 antag: GPR7 receptor antagonists, primary screen, cell-based, fluorescence, single concentration. actives 1.1% (n = 290,000). GPR7-expressing cells, fluorescence antagonist assay. AID 1861, 2009. inhibition, % at 4.4 µM; in the data active = inhibition above about 16%, passing the limit was not always enough;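 also: cells stimulated with the agonist NPW; 0% = agonist with vehicle and 100% = vehicle without agonist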
Target sequence (P48145 whole entry, looked up): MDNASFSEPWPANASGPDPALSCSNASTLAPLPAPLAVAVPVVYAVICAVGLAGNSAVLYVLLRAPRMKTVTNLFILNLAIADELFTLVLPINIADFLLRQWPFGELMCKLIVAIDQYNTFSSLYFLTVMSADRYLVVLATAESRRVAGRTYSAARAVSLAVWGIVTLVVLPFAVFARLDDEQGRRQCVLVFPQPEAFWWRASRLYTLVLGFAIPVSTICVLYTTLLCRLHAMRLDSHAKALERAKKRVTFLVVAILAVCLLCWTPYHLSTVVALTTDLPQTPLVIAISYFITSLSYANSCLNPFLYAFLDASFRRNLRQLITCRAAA
TAAR1 antag: human TAAR1 antagonists, primary screen, Fluo-8 calcium fluorescence, CHO RD-HGA16 cells | Trace amine-associated receptor 1 (Homo sapiens), Q96RJ0 | antagonist | inhibition, % at 3 µM | actives 1.5% (n = 360,000);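 active = inhibition above a per-plate cutoff, the mean inhibition of test compounds on that plate plus 3 SD, cut at about 49% in these data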;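 also: 0% = DMSO plus EC80 beta-PEA response and 100% = DMSO alone without agonist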
Target sequence (Q96RJ0 whole entry, looked up): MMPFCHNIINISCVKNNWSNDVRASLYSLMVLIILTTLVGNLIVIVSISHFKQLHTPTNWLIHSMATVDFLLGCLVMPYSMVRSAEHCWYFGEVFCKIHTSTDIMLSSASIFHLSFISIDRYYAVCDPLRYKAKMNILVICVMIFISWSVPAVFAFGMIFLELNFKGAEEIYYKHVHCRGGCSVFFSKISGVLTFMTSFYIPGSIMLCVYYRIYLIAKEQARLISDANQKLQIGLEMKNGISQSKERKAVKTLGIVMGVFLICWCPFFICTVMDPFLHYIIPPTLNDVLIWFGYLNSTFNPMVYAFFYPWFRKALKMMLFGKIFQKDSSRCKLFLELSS
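Test system: CHO RD-HGA16 cells bearing hTAAR1 | Reagent: β-PEA, EC80 | Compound dosing: 3 µM, single point | Schedule: Dye loading 75 min at 37 °C, then 30 min room temperature | Signal: Calcium fluorescence with Fluo-8 | Evaluation: Percent inhibition of PEA-evoked calcium signal, max/basal emission ratio | Control set: DMSO-only wells and EC80 β-PEA-stimulated wells | Repeats: Singlicate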
CHO parental Ca: ATP-evoked calcium signal inhibitors, parental CHO, primary screen, counter-screen for OX1R antagonist project, cell-based, fluorescence, Fluo-8 calcium dye; parental CHO-K1, ATP-induced calcium, Fluo-8 fluorescence; inhibition, % at 5.6 µM; actives 0.63% (n = 330,000);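 active = inhibition above that plate's mean sample inhibition plus 3 SD, cut at about 26% in these data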;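 also: 0% = ATP-challenged DMSO wells and 100% = DMSO wells without ATP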
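Assay system: untransfected parental CHO cell line. Also added: ATP agonist challenge. Dosing: one dose, 5.6 µM nominal. Measured by: Fluo-8 fluorescence. Read-out: % inhibition. Benchmarks: ATP wells versus no-ATP DMSO wells. Repeats: no replicates.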
OX1R antag-1: OX1R (HCRTR1) antagonists, primary screen, fluorescence, CHO/OX1R cells, Fluo-8 calcium, orexin A. Orexin/Hypocretin receptor type 1 (Homo sapiens), O43613. Fluo-8 calcium fluorescence. inhibition, % at 5 µM. actives 0.43% (n = 330,000);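 active = inhibition above its plate's threshold, mean inhibition of all tested compounds on the plate plus 3 SD, cut at about 37% in these data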;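 also: 0% = orexin A challenge wells and 100% = SB-334867-A antagonist wells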
OX1R antag-2: antagonists of human orexin 1 receptor (OX1R). Orexin/Hypocretin receptor type 1 (Homo sapiens), O43613. OX1R-expressing cells, FRET antagonist read-out. inhibition, % at 6.6 µM. actives 1.8% (n = 330,000); in the data active = inhibition mostly above about 38%, no sharp cut-off; inactive = mostly below about 40%;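 also: 0% = agonist challenge alone and 100% = reference antagonist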
TAAR1 agonist: human TAAR1 agonists, primary screen, Fluo-8 calcium fluorescence, CHO RD-HGA16 cells. actives 0.99% (n = 360,000). AID 624467, 2012. vehicle wells 0%, saturating PEA agonist 100%. Trace amine-associated receptor 1 (Homo sapiens), Q96RJ0. activation, % at 3 µM;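 active = activation above the mean activation of all test compounds in the run plus 3 SD, cut at about 38% in these data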
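Test system: RD-HGA16 (CHO) cells co-expressing Gα16 and hTAAR1 / Benchmarks: DMSO vehicle as 0%, PEA at EC100 as 100% / Repeats: no replicates (n 1) / Measure: % activation from peak over basal fluorescence ratio, DMSO-to-PEA scaled / Timing: 17-24 h plating, Fluo-8 75 min 37 °C, 30 min RT / Technique: kinetic Fluo-8 calcium fluorescence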
TAAR1 ag conf: human TAAR1 agonists, retest of hits, confirmation, Fluo-8 calcium fluorescence, CHO RD-HGA16 cells; shares compounds with TAAR1 agonist; scaled: DMSO 0%, maximal phenethylamine 100%; activation, % at 3 µM; actives 82% (n = 2,400);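 active = activation above a cutoff set at the run's mean compound activation plus 3 SD, cut at about 39% in these data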
Ga16 nonsel ag: nonselective calcium mobilization agonists, CHO-Ga16 cells, counter-screen for hTAAR1 agonist project, cell-based, fluorescence, CHO-Ga16 parental line; shares compounds with TAAR1 agonist; Fluo-8 calcium fluorescence; normalized to maximal ATP response, DMSO zero; activation, % at 3 µM; actives 50% (n = 2,400);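 active = activation above the run cutoff, the mean activation over all tested wells plus 3 SD, cut at about 12% in these data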;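 also: 0% = DMSO wells and 100% = maximal ATP response on the peak over basal ratio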
TAAR1 desensitize: TAAR1 desensitization by agonist hits, confirmation, counter-screen for TAAR1 agonist project, cell-based, fluorescence, tachyphylaxis | shares compounds with TAAR1 agonist | CHO RD-HGA16 hTAAR1, Fluo-8 calcium, beta-PEA response inhibition | inhibition, % at 3 µM | actives 46% (n = 2,400) | AID 651951, 2012;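 active = inhibition above the run cutoff, the mean inhibition of all test compounds plus 3 SD, cut at about 49% in these data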;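 also: beta-PEA stimulus applied at its EC80; loss of beta-PEA calcium signal after compound pretreatment read as receptor desensitization; 0% = DMSO with beta-PEA at EC80 and 100% = DMSO alone without agonist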
Ga16 antag count: inhibition of ATP-evoked calcium response in CHO-Ga16 cells, counter-screen for TAAR1 agonist project, cell-based, fluorescence | shares compounds with TAAR1 agonist | inhibition, % at 3 µM | CHO-Ga16 ATP-induced calcium, Fluo-8 fluorescence | actives 39% (n = 2,400);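 active = inhibition above the plate's mean compound inhibition plus 3 SD, computed per plate, cut at about 22% in these data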;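 also: 0% = EC80 ATP with DMSO and 100% = DMSO wells without ATP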
* marks the source's active call; other numbers are inactive results; · = no result shown. Shown are actives, neighbours in structure and some others; about 4.5% of the full set was active somewhere.

SMILES	GPR7 antag	TAAR1 antag	CHO parental Ca	OX1R antag-1	OX1R antag-2	TAAR1 agonist	TAAR1 ag conf	Ga16 nonsel ag	TAAR1 desensitize	Ga16 antag count
Cc1noc(C)c1S(=O)(=O)N1CCCc2nc(-c3ccccc3)ccc21	·	-1	·	·	·	0	·	·	·	·
COc1ccc(S(=O)(=O)Nc2ccc3c(c2)n(C)c(=O)n3C)cc1C	14	9	-12	-1	8	8	·	·	·	·
O=C(c1[nH]c(C(F)(F)F)nc1-c1ccccc1)N1CCc2ccccc2C1	·	11	·	·	·	81*	93*	4	56*	1
CC(NC(=O)C(NC(=O)OCc1ccccc1)C(C)O)C(=O)OCc1ccccc1 (stereo not drawn)	·	-20	·	·	·	-1	·	·	·	·
COC(=O)[C@]12CCCCC=C1N(Cc1ccccc1)C(=O)[C@H](CC(=O)NCCc1ccccc1OC)C2	·	57*	·	·	·	70*	91*	2	77*	6
Cc1ccc(O)c(C(=O)CC(=O)c2cccc(F)c2)c1	2	28	-1	-19	25	54*	28	19*	21	22*
O=C1/C(=C\c2cccc(O)c2O)SC(=S)N1Cc1ccccc1	-5	-17	2	-5	2	50*	21	18*	22	29*
O=C(COc1ccc(Br)cc1)Nc1ccc(CN2CCOCC2)cc1	-2	-6	-8	-7	26	8	·	·	·	·
CCC(C)(C)n1nnnc1C(c1ccc(O)c(OC)c1)N1CCc2ccccc2C1 (stereo not drawn)	0	92*	-8	-22	10	104*	106*	15*	100*	12
CCN=C1NC(c2ccc(Cl)cc2)C(C(=O)OC)=C(C)N1Cc1cccc(C(F)(F)F)c1 (stereo not drawn)	·	74*	·	·	·	56*	65*	35*	82*	59*
NC1=NC2(CCCCC2)N=C(Nc2ccc(Br)cc2)N1	-8	18	2	-15	7	44*	69*	9	41	0
O=C(NCC1CCN(C(=O)C(=O)c2cccs2)CC1)c1cccnc1	·	2	·	·	·	1	·	·	·	·
COc1ccc(-c2noc(CCC(=O)NCCc3ccccc3)n2)cc1	-8	-1	-13	-27	17	51*	62*	4	32	10
CC1Cc2ccccc2N1C(=O)CN1CCc2ccccc2C1 (stereo not drawn)	4	14	-11	-19	22	72*	77*	3	45	20
CCCOc1cc(NCc2ccccc2)c2ncn(C(C)C)c2c1	·	-1	-30	-61	15	61*	41*	18*	1	-2
Cc1ccc(S(=O)(=O)N2CCCCC2)c2nsnc12	-13	2	-6	-24	27	0	·	·	·	·
C[n+]1c2cc(N)ccc2cc2ccc(N)cc21	·	15	·	·	·	82*	103*	123*	24	42*
O=C(NCCc1ccccc1)c1ccco1	-12	-2	-14	-11	5	29	·	·	·	·
CN(C(=O)CCc1nc(-c2ccccc2F)no1)c1ccccc1	-15	-19	4	-10	1	45*	6	7	4	2
CCN=C1NC(c2ccc(F)cc2)C(C(=O)OC)=C(C)N1Cc1cccc(C(F)(F)F)c1 (stereo not drawn)	·	95*	·	·	·	92*	71*	39*	76*	57*
CN(CCC#N)S(=O)(=O)c1ccc2[nH]cc(C(=O)NCCc3ccccc3)c(=O)c2c1	-7	12	-15	-8	15	54*	73*	0	20	6
Cc1ccccc1C(=O)Oc1cc(N)n(S(=O)(=O)c2ccccc2)n1	5	41	-14	-27	18	84*	8	1	-8	10
O=C(CN1CCN(S(=O)(=O)c2ccccc2C(F)(F)F)CC1)NCc1cccs1	·	-9	-14	-6	7	2	·	·	·	·
O=C(CN1C(=O)NC(Cc2ccccc2)C1=O)Nc1ccccc1F (stereo not drawn)	·	1	-9	-2	2	1	·	·	·	·
C=CCNCCCCOc1c(Cl)cc(C)cc1Br	-3	-6	-6	-16	16	30	·	·	·	·
SMILES	GPR7 antag	TAAR1 antag	CHO parental Ca	OX1R antag-1	OX1R antag-2	TAAR1 agonist	TAAR1 ag conf	Ga16 nonsel ag	TAAR1 desensitize	Ga16 antag count
COc1ccc(C(=O)NC(=S)NNC(=O)c2ccccc2O)cc1	-2	33	-10	-11	13	80*	57*	55*	22	27*
O=C(Cc1ccc(-n2cccc2)cc1)NCc1ccccc1Cl	3	50*	-15	-17	15	77*	1	0	-4	-1
CCCn1c(SCC(=O)N2CCc3ccccc3C2)nc(O)cc1=O	·	·	-6	-6	3	·	·	0	·	1
Cc1ccc(CN2CC(N3CCC[C@@H]3C)CS2(=O)=O)cc1 (stereo partly drawn)	·	-9	·	·	·	1	·	·	·	·
CCCN(CC(=O)Nc1cc(Cl)ccc1Cl)C(=O)c1ccccn1	·	-10	-8	-3	3	7	·	·	·	·
COC(=O)[C@@]12C[C@@H](CC(=O)N3CCN(C(=O)C4CC4)CC3)C(=O)N(Cc3ccccc3)C1=CCC(C)(C)C2	·	4	·	·	·	1	·	·	·	·
